Holding throughout (assay type): functional
Holding throughout (conditions): read-out: ED50 (the source's name)

For assay [1], the system named is A549. The experiment in a line: Cytotoxicity against human A549 cells. Summed up:
(§1)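 In vitro cytotoxicity assay run by published protocols. Cell panel: human malignant melanoma ([…]), lung carcinoma (A-549), ileocecal adenocarcinoma (HCT-8), nasopharyngeal epidermoid carcinoma (KB), medulloblastoma (TE-671), and murine lymphocytic leukemia (P-388).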

Assay [2] concerns HCT-8. Briefly: Cytotoxicity against human HCT8 cells. The essentials: as §1
For assay [3], the system named is TE-671. Briefly: Cytotoxicity against human TE671 cells. The essentials: as §1
The subject of assay [4] is RPMI-7951. Briefly: Cytotoxicity against human RPMI7951 cells. The essentials: as §1
Assay [5] concerns KB. Briefly: Cytotoxicity against human KB cells. The essentials: as §1
For assay [6], the system named is P388. The experiment in a line: Cytotoxicity against mouse P388 cells. Summed up: as §1

In brackets after ≈: the same amount, converted by molar mass.

Consider `COC(=O)[C@]12OC[C@]34[C@H]([C@@H](O)[C@@H]1O)[C@@]1(C)[C@H](O)C(=O)C=C(C)[C@@H]1C[C@H]3OC(=O)[C@H](OC(=O)/C=C(\C)C(C)C)[C@@H]24` [BRUCEANOL D], for which the EC50 in assay [1] came out at 0.55 µg/mL (≈ 1 µM); in assay [2], 0.09 µg/mL (≈ 0.164 µM); in assay [3], 0.08 µg/mL (≈ 0.146 µM); in assay [4] it was 0.09 µg/mL (≈ 0.164 µM); in assay [5], 0.08 µg/mL (≈ 0.146 µM); in assay [6], 0.09 µg/mL (≈ 0.164 µM).

Take `COC(=O)[C@]12OC[C@]34[C@H]([C@@H](O)[C@@H]1O)[C@@]1(C)[C@H](O)C(=O)C[C@@H](C)[C@@H]1C[C@H]3OC(=O)[C@H](OC(=O)/C=C(\C)C(C)C)[C@@H]24` [BRUCEANOL E]: the EC50 came out at 3.75 µg/mL (≈ 6.81 µM) in assay [1]; 0.37 µg/mL (≈ 0.672 µM) in assay [2]; 0.12 µg/mL (≈ 0.218 µM) in assay [3]; 0.11 µg/mL (≈ 0.2 µM) in assay [4]; 0.55 µg/mL (≈ 0.999 µM) in assay [5]; 0.57 µg/mL (≈ 1.04 µM) in assay [6].

`COC(=O)[C@]12OC[C@]34[C@H]([C@@H](O)[C@@H]1O)[C@@]1(C)C(=O)C(O)=C[C@@H](C)[C@@H]1C[C@H]3OC(=O)[C@H](OC(=O)/C=C(\C)C(C)C)[C@@H]24` [BRUCEANOL F]: the EC50 in assay [1] amounted to 0.55 µg/mL (≈ 1 µM); in assay [2], 0.13 µg/mL (≈ 0.237 µM); in assay [3], 0.09 µg/mL (≈ 0.164 µM); in assay [4], 0.09 µg/mL (≈ 0.164 µM); in assay [5], 0.43 µg/mL (≈ 0.784 µM); in assay [6], 0.36 µg/mL (≈ 0.656 µM).

Source of the values: ChEMBL document CHEMBL1147401, “Bruceanols D, E, and F three new cytotoxic quassinoids from Brucea antidysenterica” (1993).
